# Assay results from different studies.
# Each line is one published result; the experiments were not run side by side.
SMILES,method,sample,time,pH,temperature,solubility
CC[C@H](C)[C@H](NC(=O)[C@H](CO)NC(=O)[C@H](CCCNC(=N)N)NC(C)=O)C(=O)N[C@H]1CSSC[C@@H](C(=O)N[C@H](C(N)=O)[C@@H](C)O)NC(=O)[C@H](CCCNC(=N)N)NC(=O)[C@H](Cc2c[nH]cn2)NC(=O)[C@H](Cc2cccc3ccccc23)NC(=O)CNC(=O)[C@H](Cc2c[nH]c3ccccc23)NC(=O)[C@H](CC(=O)O)NC(=O)[C@H](CCC(N)=O)NC(=O)[C@H](Cc2cccc3ccccc23)NC(=O)[C@H](C(C)C)NC1=O,,PBS,,pH 7.4,,200 µg/mL
CC[C@H](C)[C@H](NC(=O)[C@H](Cc1ccccc1)NC(=O)[C@H](Cc1ccc(O)cc1)NC(=O)[C@@H]1CCCN1C(=O)[C@@H](N)Cc1ccc(O)cc1)C(=O)N1CCC[C@H]1C(=O)N[C@@H](C)C(=O)NCC(=O)N[C@H](CCCCN)C(=O)NCC(=O)N[C@@H](CCC(=O)O)C(=O)N[C@H](C(=O)N[C@@H](CC(N)=O)C(=O)N[C@@H](CC(C)C)[C@@H](O)CC(=O)N[C@H](C(=O)N[C@@H](C)C(=O)N[C@@H](CCC(=O)O)C(=O)N1CCC[C@@H]1C(=O)N[C@@H](CCCCNC(=O)CCC(=O)O[C@H]1CC[C@@]2(C)C(=CC[C@H]3[C@@H]4CC[C@H]([C@H](C)CCCC(C)C)[C@@]4(C)CC[C@@H]32)C1)C(N)=O)C(C)C)C(C)C,,aqueous buffer,,pH 6.5,,> 2450 µg/mL
CNC(=O)O[C@@H](C)/C=C\C(=O)N[C@H]1CC[C@@H](C/C=C(C)/C=C/[C@@H]2C[C@]3(CO3)CC(C)(C)O2)CC1,HPLC,PBS,,,,45 µM
COc1ccc2c(c1)NC(=O)CN2c1nc(C)nc2c1CCC2,,aqueous buffer,,pH 7.4,,26.4 µg/mL
CC[C@H](C)[C@H](NC(C)=O)C(=O)N[C@H]1CSSC[C@@H](C(=O)N[C@H](C(N)=O)[C@@H](C)O)NC(=O)[C@H](CCCNC(=N)N)NC(=O)[C@H](Cc2cnc[nH]2)NC(=O)[C@H](Cc2cccc3ccccc23)NC(=O)CNC(=O)[C@H](Cc2c[nH]c3ccccc23)NC(=O)[C@H](CC(=O)O)NC(=O)[C@H](CCC(N)=O)NC(=O)[C@H](Cc2c[nH]c3ccccc23)NC(=O)[C@H](C(C)C)NC1=O,,PBS,,pH 7.4,,150 µg/mL
COc1ccc(NC(=O)N2CCCCN3[C@H](CN(C)C)[C@H](c4ccc(C#Cc5ccccc5)cc4)[C@@H]3C2)cc1,,aqueous buffer,,pH 7,,33 µM
O=C(Nc1ccc(-c2ccc(C(=O)Nc3cccc4cccc(S(=O)(=O)O)c34)cc2)cc1)c1ccc([N+](=O)[O-])cc1,,water,,,,4.7 µg/mL
CCCCCCC#Cc1cncc(-c2nnc(SCc3cc([N+](=O)[O-])cc([N+](=O)[O-])c3)n2C)c1,,PBS,,,,< 1.6 µM
COc1cc(C)c2[nH]cc(/C=N/NC(=N)NCCc3cccnc3)c2c1,,PBS,2 h,pH 7.4,,30.1 µM
CC[C@H](C)[C@H](NC(=O)[C@H](CO)NC(=O)[C@H](CCCNC(=N)N)NC(C)=O)C(=O)N[C@H]1CSSC[C@@H](C(=O)N[C@H](C(N)=O)[C@@H](C)O)NC(=O)[C@H](CCCNC(=N)N)NC(=O)[C@H](Cc2c[nH]cn2)NC(=O)[C@H](C)NC(=O)CNC(=O)[C@H](Cc2c[nH]c3ccccc23)NC(=O)[C@H](CC(=O)O)NC(=O)[C@H](CCC(N)=O)NC(=O)[C@H](Cc2ccc3ccccc3c2)NC(=O)[C@H](C(C)C)NC1=O,,PBS,,pH 7.4,,2170 µg/mL
O=C1C=C(N(Cc2ccc(Cl)nc2)CC(F)F)CO1,,methanol,,,20 °C,> 250000 µg/mL
CC[C@H](C)[C@H](NC(=O)[C@H](CO)NC(=O)[C@H](CCCNC(=N)N)NC(C)=O)C(=O)N[C@H]1CSSC[C@@H](C(=O)N[C@H](C(N)=O)[C@@H](C)O)NC(=O)[C@H](CCCNC(=N)N)NC(=O)[C@H](Cc2cnc[nH]2)NC(=O)[C@H](C)NC(=O)CNC(=O)[C@H](Cc2c[nH]c3ccccc23)NC(=O)[C@H](CC(=O)O)NC(=O)[C@H](CCC(N)=O)NC(=O)[C@H](Cc2ccc(O)cc2)NC(=O)[C@H](C(C)C)NC1=O,,PBS,,pH 7.4,,2840 µg/mL
Clc1ccc(CSc2nnc(-c3ccccn3)n2Cc2ccco2)cc1Cl,,aqueous buffer,,pH 5,,< 0.1 µg/mL
